# ZTA counter = counter-screen for EBNA-1 inhibitors: inhibitors of Epstein-Barr virus ZTA; 0.15% of 320,000 active; inhibition, % at 11 µM; ZTA-DNA binding, fluorescence polarization; in the data active = inhibition above about 33%
# NS3 helicase inh = inhibitors of HCV NS3 helicase, primary screen, biochemical, Cy5 molecular beacon fluorescence; Hepatitis C virus NS3 helicase; NS3 helicase DNA unwinding; inhibition, % at 10.9 µM; 0.56% of 290,000 active;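 active = inhibition above the mean of all tested compounds plus 3 SD, set per campaign, cut at about 35% in these data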;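 also: 0% = DMSO wells and 100% = thioflavine S control wells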
#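 Material: hepatitis C virus NS3 helicase domain fragment enzyme; measured by: Cy5 fluorescence, 0 and 60 min reads; control set: DMSO and thioflavine S; incubation: 60 min unwinding reaction at 25 °C after ATP addition; read-out basis: % inhibition from 60/0 min fluorescence ratio, DMSO 0%, thioflavine S 100%; repeats: singlicate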
# EBNA-1 inh = EBNA-1 DNA-binding inhibitors, primary screen, biochemical, fluorescence polarization; inhibition, % at 14.8 µM; 0.34% of 300,000 active; AID 1950, 2009; in the data active = inhibition above about 28%
# MEX-5 binding = MEX-5 zinc finger RNA-binding disruptors – biochemical, C. elegans, fluorescence polarization, MLPCN library, primary screen. MEX-5/FITC-TCR2 RNA binding; active compounds read low. 0.38% of 300,000 active. Zinc finger protein mex-5 (Caenorhabditis elegans), Q9XUB2. activity score (negative = inhibition of binding), % at 10 µM;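 active = inhibition past about -25% in most replicates, and total fluorescence under double the plate's negative control median, limit read from the data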;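 also: 0% = DMSO and -100% = 5 µM competing unlabeled TCR2 RNA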
# Target sequence (Q9XUB2 whole entry, looked up): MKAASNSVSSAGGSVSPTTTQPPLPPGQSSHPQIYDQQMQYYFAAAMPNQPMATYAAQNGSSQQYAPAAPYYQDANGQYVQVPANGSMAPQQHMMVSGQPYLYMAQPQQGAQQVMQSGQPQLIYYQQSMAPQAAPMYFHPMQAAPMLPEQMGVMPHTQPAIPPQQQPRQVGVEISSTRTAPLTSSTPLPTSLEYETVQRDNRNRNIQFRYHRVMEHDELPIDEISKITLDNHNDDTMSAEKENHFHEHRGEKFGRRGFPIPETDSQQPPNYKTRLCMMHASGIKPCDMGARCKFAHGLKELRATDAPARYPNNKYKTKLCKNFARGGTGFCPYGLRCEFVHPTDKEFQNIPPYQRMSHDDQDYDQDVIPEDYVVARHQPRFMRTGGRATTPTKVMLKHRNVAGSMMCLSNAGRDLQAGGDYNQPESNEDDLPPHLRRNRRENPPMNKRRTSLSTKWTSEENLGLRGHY
# EBV gp42 inh = Epstein-Barr virus gp42 inhibitors, primary screen, biochemical, uHTS, fluorescence polarization. Glycoprotein 42 (Epstein-Barr virus (strain AG876)), Q1HVG2. Fluorescence polarization binding assay, mP read-out. inhibition, % (tested at 21.74 µM). 0.42% of 220,000 active; in the data active = inhibition above about 50%
# core dimer inh = inhibitors of HCV core protein dimerization, primary screen, biochemical, TR-FRET, high-throughput; TR-FRET GST/Flag-core106 dimerization, 1536-well; AID 1899, 2009; inhibition, % at 5 µM; 0.33% of 300,000 active;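 active = inhibition above the mean of all tested compounds plus 3 SD, set per screening campaign, cut at about 45% in these data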
#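 Material: GST/Flag-tagged HCV core106 proteins. Incubation: 4 h, 22.5 °C incubation. Read-out basis: inhibition (%) from 671 over 617 nm ratio. Measured by: TR-FRET, excitation 340 nm, emission 617 and 671 nm.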
# ZTA inh confirm = EBV Zta binding to ZRE DNA, inhibitors, confirmation, biochemical, fluorescence polarization, triplicate | AID 2361, 2010 | shares compounds with ZTA counter | 30% of 320 active | inhibition, % at 11.1 µM;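 active = mean inhibition across triplicate runs above the hit threshold derived for the original primary screen, cut at about 33% in these data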;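 also: 0% = Zta with DMSO and 100% = wells lacking Zta protein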
# EBNA1 counter = EBNA-1 DNA-binding inhibition, counter-screen for ZTA inhibitor project, biochemical, fluorescence polarization | 320 tested, under 10 active | shares compounds with ZTA counter | inhibition, % at 14.8 µM; call rule not given here
# An asterisk follows results filed as active; · = no result shown. Shown are actives, neighbours in structure and some others; about 1.7% of the full set was active somewhere.
SMILES,ZTA counter,NS3 helicase inh,EBNA-1 inh,MEX-5 binding,EBV gp42 inh,core dimer inh,ZTA inh confirm,EBNA1 counter
COCCCn1c(N)c(C(=O)OCCOC)c2nc3ccccc3nc21,13.3,8.2,9.4,-0.6,-2.0,0.9,·,·
CCN(CC)c1ccc(N=Cc2c(O)n(-c3cc(OC)ccc3OC)c(=O)[nH]c2=O)cc1,34.4*,35.5,-16.6,-15.0,-44.1,-4.5,-5.5,-5.7
Cc1nc2c(=O)n(C)c(=O)nc-2n(C)n1,46.3*,4.2,-3.5,4.4,-6.6,55.3*,71.2*,-6.9
COC(=O)C1=C(c2cc3ccccc3s2)C[C@@H]2CC[C@H]1N2C(=O)NC1CCCCC1,-4.5,·,3.9,0.6,·,8.2,·,·
C[n+]1c2ccccc2nc2ccc(NCCO)cc21,59.8*,21.5,21.7,-21.2,·,-102.0,48.2*,26.9
c1ccc(-c2nc(N3CCOCC3)s[n+]2-c2ccccc2)cc1,-13.5,1.7,-4.4,2.3,-20.9,-6.9,·,·

# Source: PubChem (several laboratories)
